Published values collected from several papers.
Protocols differ between the studies behind these lines.
Target: Rho-associated protein kinase 2 (ROCK2, Homo sapiens, UniProt O75116)

For `O=C(Nc1c[nH]nc1C(=O)NC1CCNCC1)c1cc(F)cc(F)c1`, the remaining binding was 88% (binding, competition with immobilised ligand; 1 µM).
The remaining binding of `FC(F)(F)Oc1cccc(-c2cnc3ccc(-c4ccncc4)nn23)c1` is reported as 42% (binding, competition with immobilised ligand; 5 µM).
`c1cncc(-c2cccc(Nc3nccc(NC4CCCCC4)n3)c2)c1` gave a remaining binding of 25% (binding, competition with immobilised ligand; 10 µM).
For `CC1CCCN1c1nccc(-c2cnn3ncccc23)n1` (stereo not drawn), the remaining binding was 100% (binding; 1 µM).
`C[C@@H]1CN(c2ccc3ncc(-c4ccc5[nH]nc(C6CC6)c5c4)n3n2)C[C@H](C)O1` has a remaining binding of 69% (binding, competition with immobilised ligand; 50 nM).
`N[C@H]1CCN(c2nccc(-c3cnn4ncccc34)n2)C1` has a remaining binding of 100% (binding; 1 µM).
`CC(=O)N1CCC(c2ccc(C(=O)NC(=N)N)cc2C(F)(F)F)CC1` gave a remaining binding of 100% (cell-free assay, competition with immobilised ligand; 1 µM).
`CN(C)c1nccc(-c2cnn3ncccc23)n1` gave a remaining binding of 84% (binding; 1 µM).
The remaining binding of `C[C@@H](c1ccc(-n2cnc3c(N)ncnc32)cc1)N1CCc2nn(C)c(Cc3ccccc3)c2C1=O` is reported as 77% (binding, competition with immobilised ligand; 0.1 µM).
The remaining binding of `CN(c1nccc(-c2cnn3ncccc23)n1)C1CC1` is reported as 100% (binding; 1 µM).
`COCCOc1nc(-c2ccc(Cl)nc2)nc2c1CN(C(=O)c1ncn3ccccc13)CC2` gave a remaining binding of 76% (cell-free assay, competition with immobilised ligand; 0.1 µM).
`Cc1cnc(Nc2ccc(C(=O)N3CCC(N4CCCC4)CC3)cc2)nc1-c1cc2ccccc2s1` has a remaining binding of 11% (binding, competition with immobilised ligand; 1 µM).
`CC1=C(C#N)C(c2ccc3c(c2)c(NC(=O)c2ccccc2C)nn3C)C(C#N)=C(C)N1` gave a remaining binding of 93% (cell-free assay, competition with immobilised ligand; 1 µM).
With `COc1cnc(Nc2cccc(S(N)(=O)=O)c2)nc1N1CCN(c2ccccc2)CC1` the remaining binding was 90% (binding, competition with immobilised ligand; 1 µM).
`O=C(N[C@H]1CCCCC/C=C\C2C[C@@]2(C(=O)O)NC(=O)[C@@H]2C[C@@H](Oc3ccncc3)CN2C1=O)OC1CCCC1` (stereo partly drawn) has a remaining binding of 100% (binding, competition with immobilised ligand; 1 µM).
With `CN(CCCC(F)(F)F)c1nccc(-c2cnn3ncccc23)n1` the remaining binding was 100% (binding; 1 µM).
The remaining binding of `O=C(c1ccc(Nc2nccc(-c3cc4ccccc4s3)n2)cc1)N1CCC(N2CCCC2)CC1` is reported as 7.4% (binding, competition with immobilised ligand; 1 µM).
`Cn1cc(Cl)c2c(Oc3c(F)cc(Nc4cc(Cl)nc(N)n4)cc3F)ccnc21` gave a remaining binding of 83% (cell-free assay, competition with immobilised ligand; 0.1 µM).
The remaining binding of `Cc1cnn2ncc(-c3ccnc(N(C)C)n3)c2c1` is reported as 95% (binding; 1 µM).
For `C[C@@H](c1cccc(C#N)c1)n1cc(Cl)cc(C(N)=O)c1=N`, the remaining binding was 90% (cell-free assay, competition with immobilised ligand; 1 µM).
`CCN1CCN(Cc2ccc(C(=O)Nc3ccc(C)c(Oc4ccc5c(c4)CC(=O)N5)c3)cc2C(F)(F)F)CC1` has a remaining binding of 74% (binding, competition with immobilised ligand; 1 µM).
With `COc1ncc2cc3ccccc3nc2c1C#N` the remaining binding was 98% (cell-free assay, competition with immobilised ligand; 5 µM).
The remaining binding of `Cc1cc(-n2nc(Cc3cc(F)cc(C(F)(F)F)c3)nc2C)ccc1C(N)=O` is reported as 96% (cell-free assay, competition with immobilised ligand; 1 µM).
`O=C(NCCCN1CCOCC1)c1ccc(Nc2nccc(-c3cc4ccccc4s3)n2)cc1` gave a remaining binding of 46% (binding, competition with immobilised ligand; 1 µM).
